One test has as its system Shigella sonnei. The test can be described thus: Antibacterial activity against Shigella sonnei after 8 to 12 hrs by colorimetric microdilution broth technique. In kind it is functional. The essentials: (§1)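 Broth microdilution in RPMI1640. Bacterial suspension in RPMI1640 is mixed with 1% Alamar Blue. Sample dissolved in DMSO at 25 mg/ml (stock) is added to the first row, then serially diluted two-fold down the plate to 128-fold. Plates are incubated at 37 °C for 8–12 h. MIC is the lowest concentration preventing the Alamar Blue change from blue to red. At least three repeats.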
On the technique in general: In broth dilution the organism is exposed to a series of concentrations in liquid medium.

Another test has as its system Salmonella typhi. The test can be described thus: Antibacterial activity against Salmonella typhi after 8 to 12 hrs by colorimetric microdilution broth technique. Particulars: Salmonella enterica. In kind it is functional, Salmonella enterica subsp. enterica serovar Typhi. The essentials: (§2)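 Broth microdilution with a colorimetric read-out. Bacteria were suspended in RPMI1640 with 1% Alamar Blue. Compound was dissolved in DMSO as a 25 mg/ml stock and added to the first row, then serially halved to a 128-fold final dilution. Plates were incubated at 37 °C for 8–12 h. MIC was the lowest concentration preventing the blue-to-red indicator change. Each assay was run at least three times.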

Test [1] concerns Staphylococcus aureus. The test can be described thus: Antibacterial activity against methicillin-resistant Staphylococcus aureus ATCC 43300 after 8 to 12 hrs by colorimetric microdilution broth technique. The test is classed as functional. A digest of the protocol:
as §2

In test [2] the test system is Enterococcus faecalis. The test can be described thus: Antibacterial activity against vancomycin-resistant Enterococcus faecalis ATCC 51299 after 8 to 12 hrs by colorimetric microdilution broth technique. In kind it is functional. The essentials:
as §2

The subject of test [3] is Enterococcus faecalis. The test can be described thus: Antibacterial activity against Enterococcus faecalis TISTR459 after 8 to 12 hrs by colorimetric microdilution broth technique. In kind it is functional. The essentials:
as §2

Another test has as its system Bacillus subtilis. The test can be described thus: Antibacterial activity against Bacillus subtilis after 8 to 12 hrs by colorimetric microdilution broth technique. In kind it is functional. A digest of the protocol: as §1
For test [4], the system named is Staphylococcus aureus. The test can be described thus: Antibacterial activity against Staphylococcus aureus TISTR517 after 8 to 12 hrs by colorimetric microdilution broth technique. The test is classed as functional. A digest of the protocol: as §1
Test [5] relates to Pseudomonas aeruginosa. The test can be described thus: Antibacterial activity against Pseudomonas aeruginosa after 8 to 12 hrs by colorimetric microdilution broth technique. The test is classed as functional. The essentials: as §1
In test [6] the test system is Pseudomonas aeruginosa. Nature of the test: Antibacterial activity against Pseudomonas aeruginosa at up to 300 ug/ml after 8 to 12 hrs by colorimetric microdilution broth technique. The test is classed as functional, organism-based. The essentials:
as §1

Structures are written as SMILES. In brackets after ≈: the same amount, converted by molar mass. Activity calls are given as the source filed them.

As a reminder, the MIC is the smallest concentration in the dilution series that meets the test's criterion for growth inhibition. `CCOc1ccc(/C=C/c2cccc[n+]2C)cc1.O=S(=O)([O-])c1ccc(Br)cc1`: the minimal inhibitory concentration (MIC) in the test on Shigella sonnei stood at 300 µg/mL; against Salmonella typhi, 300 µg/mL; against Staphylococcus aureus [1], 18.8 µg/mL.
With `CCOc1ccc(/C=C/c2ccc3ccccc3[n+]2C)cc1.Nc1ccc(S(=O)(=O)[O-])cc1` [listing 1 of 2 here], the MIC in the test on Enterococcus faecalis [2] turned out to be 75 µg/mL; in the test with Enterococcus faecalis [3], 37.5 µg/mL; against Shigella sonnei, 75 µg/mL; in the test with Salmonella typhi, 75 µg/mL; in the test with Staphylococcus aureus [1], 4.68 µg/mL; in the test on Bacillus subtilis it was 37.5 µg/mL. Further, inhibition of growth against Staphylococcus aureus [4] (MIC) required 37.5 µg/mL.
Consider `CN(C)c1ccc(/C=C/c2ccc3ccccc3[n+]2C)cc1.O=S(=O)([O-])c1ccc(Br)cc1`, for which the MIC with Enterococcus faecalis [2] is 2.34 µg/mL; against Enterococcus faecalis [3] it was 2.34 µg/mL; in the test on Shigella sonnei, 2.34 µg/mL; with Salmonella typhi it was 300 µg/mL; with Staphylococcus aureus [1] it was 2.34 µg/mL; against Bacillus subtilis it was 2.34 µg/mL. For the same compound, the MIC with Pseudomonas aeruginosa [5] is 300 µg/mL; against Staphylococcus aureus [4], 2.34 µg/mL.
Compound `CCOc1ccc(/C=C/c2cccc[n+]2C)cc1.Nc1ccc(S(=O)(=O)[O-])cc1` gave an MIC with Staphylococcus aureus [1] of 75 µg/mL.
In the case of `CCOc1ccc(/C=C/c2ccc3ccccc3[n+]2C)cc1.COc1ccc(S(=O)(=O)[O-])cc1`, the MIC was 18.8 µg/mL in the test with Enterococcus faecalis [2]; 75 µg/mL against Enterococcus faecalis [3]; 150 µg/mL in the test with Shigella sonnei; 2.34 µg/mL with Staphylococcus aureus [1]; 18.8 µg/mL against Bacillus subtilis.
For the compound `CN[C@H](CC(C)C)C(=O)N[C@H]1C(=O)N[C@@H](CC(N)=O)C(=O)N[C@H]2C(=O)N[C@H]3C(=O)N[C@H](C(=O)N[C@H](C(=O)O)c4cc(O)cc(O)c4-c4cc3ccc4O)[C@H](O)c3ccc(c(Cl)c3)Oc3cc2cc(c3O[C@@H]2O[C@H](CO)[C@@H](O)[C@H](O)[C@H]2O[C@H]2C[C@](C)(N)[C@H](O)[C@H](C)O2)Oc2ccc(cc2Cl)[C@H]1O` [VANCOMYCIN], the MIC was 2.34 µg/mL (≈ 1.61 µM) in the test with Enterococcus faecalis [2]; 9.38 µg/mL (≈ 6.47 µM) with Enterococcus faecalis [3]; 2.34 µg/mL (≈ 1.61 µM) against Shigella sonnei; 2.34 µg/mL (≈ 1.61 µM) against Salmonella typhi; below 2.34 µg/mL against Staphylococcus aureus [1]; 2.34 µg/mL (≈ 1.61 µM) in the test on Bacillus subtilis. Besides, the MIC in the test with Pseudomonas aeruginosa [5] amounted to 2.34 µg/mL (≈ 1.61 µM); in the test with Staphylococcus aureus [4], 9.37 µg/mL (≈ 6.47 µM).
As for `CCOc1ccc(/C=C/c2ccc3ccccc3[n+]2C)cc1.O=S(=O)([O-])c1ccc(Br)cc1`, the MIC against Enterococcus faecalis [2] stood at 18.8 µg/mL; against Enterococcus faecalis [3] it was 37.5 µg/mL; with Shigella sonnei it was 75 µg/mL; in the test with Staphylococcus aureus [1], 2.34 µg/mL; in the test on Bacillus subtilis it was 18.8 µg/mL; against Staphylococcus aureus [4], 300 µg/mL.
On to `CN(C)c1ccc(/C=C/c2ccc3ccccc3[n+]2C)cc1.O=S(=O)([O-])c1ccc(Cl)cc1`, for which the MIC against Enterococcus faecalis [2] was found to be 2.34 µg/mL; against Enterococcus faecalis [3], 2.34 µg/mL; in the test with Shigella sonnei, 2.34 µg/mL; in the test on Salmonella typhi, 300 µg/mL; against Staphylococcus aureus [1], 2.34 µg/mL; with Bacillus subtilis, 2.34 µg/mL. Moreover, the MIC against Pseudomonas aeruginosa [5] is 300 µg/mL; in the test with Staphylococcus aureus [4] it was 2.34 µg/mL.
Consider `CN(C)c1ccc(C=Cc2cccc[n+]2C)cc1.[I-]`, for which the MIC turned out to be 300 µg/mL against Enterococcus faecalis [2]; 300 µg/mL against Enterococcus faecalis [3]; 300 µg/mL with Shigella sonnei; 300 µg/mL in the test with Salmonella typhi; 37.5 µg/mL against Staphylococcus aureus [1]; 300 µg/mL against Bacillus subtilis. For the same compound, the minimal inhibitory concentration (MIC) in the test with Pseudomonas aeruginosa [5] and against Staphylococcus aureus [4] was 300 µg/mL each time.
With `CCOc1ccc(/C=C/c2cccc[n+]2C)cc1.Cc1ccc(S(=O)(=O)[O-])cc1`, the MIC against Enterococcus faecalis [2] was found to be 300 µg/mL; in the test with Enterococcus faecalis [3] it was 150 µg/mL; in the test on Shigella sonnei, 150 µg/mL; in the test on Salmonella typhi, 150 µg/mL; with Staphylococcus aureus [1], 37.5 µg/mL; against Bacillus subtilis it was 300 µg/mL. Moreover, the values for the MIC in the test on Pseudomonas aeruginosa [5] and against Staphylococcus aureus [4] were 37.5 µg/mL and 150 µg/mL, respectively.
On to `CCOc1ccc(/C=C/c2ccc3ccccc3[n+]2C)cc1.Nc1ccc(S(=O)(=O)[O-])cc1` [listing 2 of 2 here], for which, in the test with Pseudomonas aeruginosa [6], the MIC result is “inactive”.
Take `CCOc1ccc(/C=C/c2cccc[n+]2C)cc1.COc1ccc(S(=O)(=O)[O-])cc1`: in the test with Staphylococcus aureus [1], inhibition of growth (MIC) required 150 µg/mL.
Take `CCOc1ccc(/C=C/c2ccc3ccccc3[n+]2C)cc1.[I-]`: the MIC against Enterococcus faecalis [2] stood at 37.5 µg/mL; against Enterococcus faecalis [3] it was 75 µg/mL; against Shigella sonnei, 150 µg/mL; in the test on Staphylococcus aureus [1], 2.34 µg/mL; in the test with Bacillus subtilis it was 37.5 µg/mL.
In turn, `CN(C)c1ccc(/C=C/c2cccc[n+]2C)cc1.O=S(=O)([O-])c1ccc(Br)cc1` returned an MIC against Staphylococcus aureus [1] of 75 µg/mL.
Consider `CN(C)c1ccc(/C=C/c2cccc[n+]2C)cc1.COc1ccc(S(=O)(=O)[O-])cc1`, for which the minimum inhibitory concentration (MIC) turned out to be 150 µg/mL in the test on Enterococcus faecalis [2]; 150 µg/mL against Enterococcus faecalis [3]; 150 µg/mL against Shigella sonnei; 150 µg/mL against Salmonella typhi; 75 µg/mL in the test on Staphylococcus aureus [1]; 150 µg/mL in the test with Bacillus subtilis. Also, the MIC against Pseudomonas aeruginosa [5] and against Staphylococcus aureus [4] was 150 µg/mL throughout.
Take `CN(C)c1ccc(/C=C/c2cccc[n+]2C)cc1.O=S(=O)([O-])c1ccc(Cl)cc1`: the MIC with Enterococcus faecalis [2] came out at 150 µg/mL; in the test on Salmonella typhi it was 300 µg/mL; against Staphylococcus aureus [1], 37.5 µg/mL; in the test on Bacillus subtilis it was 300 µg/mL; against Pseudomonas aeruginosa [5], 300 µg/mL.
Turning to `CN(C)c1ccc(/C=C/c2ccc3ccccc3[n+]2C)cc1.[I-]`, the MIC in the test with Enterococcus faecalis [2] is 4.68 µg/mL; with Enterococcus faecalis [3], 18.8 µg/mL; in the test with Shigella sonnei, 4.68 µg/mL; against Salmonella typhi, 300 µg/mL; with Staphylococcus aureus [1] it was 9.37 µg/mL; in the test with Bacillus subtilis, 9.37 µg/mL. The MIC against Pseudomonas aeruginosa [5] is 300 µg/mL; with Staphylococcus aureus [4] it was 18.8 µg/mL.
Consider `CN(C)c1ccc(/C=C/c2cccc[n+]2C)cc1.Cc1ccc(S(=O)(=O)[O-])cc1`, for which the minimum inhibitory concentration (MIC) in the test with Enterococcus faecalis [2] is 300 µg/mL; in the test with Enterococcus faecalis [3], 300 µg/mL; in the test with Shigella sonnei, 300 µg/mL; against Salmonella typhi it was 300 µg/mL; against Staphylococcus aureus [1], 37.5 µg/mL; against Bacillus subtilis it was 150 µg/mL. In addition, the MIC came to 150 µg/mL against Pseudomonas aeruginosa [5] and 300 µg/mL against Staphylococcus aureus [4].
Regarding `CCOc1ccc(/C=C/c2cccc[n+]2C)cc1.[I-]`, the MIC against Shigella sonnei was 300 µg/mL; in the test on Staphylococcus aureus [1] it was 37.5 µg/mL.
In the case of `CN(C)c1ccc(/C=C/c2cccc[n+]2C)cc1.Nc1ccc(S(=O)(=O)[O-])cc1`, the figures for the MIC in the test with Enterococcus faecalis [2] and with Staphylococcus aureus [1] were 300 µg/mL and 37.5 µg/mL, respectively.
`CCOc1ccc(/C=C/c2cccc[n+]2C)cc1.O=S(=O)([O-])c1ccc(Cl)cc1`: in the test on Staphylococcus aureus [1], it took 75 µg/mL to inhibit growth (MIC).
Consider `CN(C)c1ccc(/C=C/c2ccc3ccccc3[n+]2C)cc1.Cc1ccc(S(=O)(=O)[O-])cc1`, for which the MIC against Enterococcus faecalis [2] worked out at 2.34 µg/mL; against Enterococcus faecalis [3] it was 2.34 µg/mL; in the test with Shigella sonnei it was 2.34 µg/mL; against Salmonella typhi, 300 µg/mL; in the test with Staphylococcus aureus [1], 2.34 µg/mL; in the test on Bacillus subtilis, 2.34 µg/mL. Besides, the results for the MIC in the test on Pseudomonas aeruginosa [5] and in the test with Staphylococcus aureus [4] were 300 µg/mL and 2.34 µg/mL, respectively.
Turning to `CCOc1ccc(/C=C/c2ccc3ccccc3[n+]2C)cc1.Cc1ccc(S(=O)(=O)[O-])cc1`, the MIC stood at 37.5 µg/mL with Enterococcus faecalis [2]; 37.5 µg/mL against Enterococcus faecalis [3]; 150 µg/mL with Shigella sonnei; 2.34 µg/mL against Staphylococcus aureus [1]; 9.37 µg/mL in the test on Bacillus subtilis.
Regarding `CN(C)c1ccc(/C=C/c2ccc3ccccc3[n+]2C)cc1.COc1ccc(S(=O)(=O)[O-])cc1`, the MIC in the test on Enterococcus faecalis [2] amounted to 150 µg/mL; against Enterococcus faecalis [3], 150 µg/mL; in the test on Shigella sonnei, 150 µg/mL; against Staphylococcus aureus [1], 2.34 µg/mL; against Bacillus subtilis it was 75 µg/mL.
Consider `CCOc1ccc(/C=C/c2ccc3ccccc3[n+]2C)cc1.O=S(=O)([O-])c1ccc(Cl)cc1`, for which the MIC was 150 µg/mL against Enterococcus faecalis [2]; 75 µg/mL against Enterococcus faecalis [3]; 300 µg/mL in the test with Shigella sonnei; 2.34 µg/mL in the test on Staphylococcus aureus [1]; 75 µg/mL with Bacillus subtilis.

The record behind these values is ChEMBL document CHEMBL1240464, “Synthesis, structure and in vitro antibacterial activities of new hybrid disinfectants quaternary ammonium compounds: pyridinium and quinolinium stilbene benzenesulfonates” (2010).
